According to ChEMBL document CHEMBL1949609, “Synthesis and biological evaluation of novel sinomenine derivatives as anti-inflammatory agents” (Eur J Med Chem, 2012):
Active and inactive are the calls of the source. The calls are words filed in the database; no cut-off is given here.

How the values were obtained:
[1] = molecular target: Transcription factor p65 (Mus musculus) (UniProt Q04207); test: Inhibition of NF-kappaB subunit p65 DNA binding activity in LPS-stimulated mouse RAW264.7 cells at 20 uM after 24 hrs by luciferase reporter gene assay; assay type: cell-based
[2] = molecular target: T1, NF-kappa-B inhibitor alpha (Mus musculus) (UniProt Q9Z1E3); test: Inhibition of IKappaBalpha degradation in LPS-stimulated mouse RAW264.7 cells at 10 uM at 4 to 6 hrs by Western blot analysis; assay type: cell-based
T1 sequence (whole entry): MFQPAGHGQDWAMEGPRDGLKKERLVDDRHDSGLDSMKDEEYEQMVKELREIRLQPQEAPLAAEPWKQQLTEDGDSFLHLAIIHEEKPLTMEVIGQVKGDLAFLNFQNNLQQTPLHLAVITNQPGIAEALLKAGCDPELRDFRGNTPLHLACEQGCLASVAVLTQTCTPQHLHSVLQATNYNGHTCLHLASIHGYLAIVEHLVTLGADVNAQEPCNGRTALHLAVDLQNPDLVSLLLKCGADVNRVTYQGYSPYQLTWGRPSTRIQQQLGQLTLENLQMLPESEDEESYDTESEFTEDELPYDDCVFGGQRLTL
Procedure, shortened: (§1)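 Cells were given compound at 10 µM with LPS 500 ng/mL and lysed (Triton X-100 buffer) at 2, 4 and 6 h. Protein was quantified by BCA, run on 10% SDS-PAGE and transferred to PVDF. Blots were probed for total and phosphorylated JNK, ERK1/2, p38, NF-κB p65 and IκBα.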

[3] = molecular target: Transcription factor p65 (Mus musculus) (UniProt Q04207); test: Inhibition of NF-kappaB subunit p65 DNA binding activity in LPS-stimulated mouse RAW264.7 cells at 10 uM after 20 mins by electrophoretic mobility shift assay; assay type: cell-based
Procedure, shortened: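 Nuclear extract (5 µg) was incubated with a biotin-labelled NF-κB consensus probe for 20 min at room temperature. Complexes were resolved on a 6% native gel in 0.5× TBE at 4 °C, then transferred to nylon and detected by chemiluminescence. Specificity was checked by 100-fold unlabelled competitor and p65 antibody supershift.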

[4] = molecular target: MAP kinase p38 (Mus musculus) (UniProt P47811+O08911+Q9WUI1+Q9Z1B7); test: Inhibition of LPS-induced MAPK p38 phosphorylation in mouse RAW264.7 cells at 10 uM after 4 to 6 hrs by Western blot analysis; assay type: cell-based; procedure, shortened: as §1
[5] = molecular target: T1, NF-kappa-B inhibitor alpha (Mus musculus); test: Inhibition of LPS-induced IkappaBalpha phosphorylation in mouse RAW264.7 cells at 10 uM at 6 hrs by Western blot analysis; assay type: cell-based; procedure, shortened: as §1
RAW264.7 [6] = test: Inhibition of MAPK-mediated NFkappa B subunit p65 phosphorylation in LPS-stimulated mouse RAW264.7 cells at 10 uM at 6 hrs by Western blot analysis; assay type: cell-based; procedure, shortened: as §1
RAW264.7 [7] = test: Antiinflammatory activity in mouse RAW264.7 cells assessed as inhibition of LPS-induced IL-6 production at 10 uM after 6 hrs by ELISA (reference value: 1046.1 +/- 111.2 pg/ml); assay type: functional
Procedure, shortened: (§2)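 RAW264.7 cells (DMEM, 5% FBS, 37 °C, 5% CO2) were exposed to compound at 10 µM plus LPS 500 ng/mL at the same time, with 0.1% DMSO final. Supernatant TNF-α and IL-6 were measured by ELISA at 6, 12 and 24 h.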

RAW264.7 [8] = test: Cytotoxicity against mouse RAW264.7 cells after 24 hrs by MTT assay; assay type: cell-based; conditions: RAW264.7, 24 h
Procedure, shortened: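 Growth of non-LPS RAW264.7 cells was measured by MTT after 24 h with compound: MTT for 4 h, formazan dissolved in DMSO, OD570. Untreated cells were set as 100% viability. IC50 is the concentration giving 50% growth inhibition.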

RAW264.7 [9] = test: Antiinflammatory activity in mouse RAW264.7 cells assessed as inhibition of LPS-induced IL-6 production at 10 uM after 12 hrs by ELISA (reference value: 2145.1 +/- 368.7 pg/ml); assay type: functional; procedure, shortened: as §2
RAW264.7 [10] = test: Antiinflammatory activity in mouse RAW264.7 cells assessed as inhibition of LPS-induced TNFalpha production at 10 uM after 12 hrs by ELISA (reference value: 4126.8 +/- 282 pg/ml); assay type: functional; procedure, shortened: as §2
[11] = molecular target: T2, Mitogen-activated protein kinase 1 and 3 (ERK2 and ERK1) (Mus musculus) (UniProt P63085+Q63844); test: […] of LPS-induced Erk1/2 phosphorylation in mouse RAW264.7 cells at 10 uM after 4 to 6 hrs by Western blot analysis; assay type: cell-based; procedure, shortened: as §1
RAW264.7 [12] = test: Inhibition of LPS-induced JNK phosphorylation in mouse RAW264.7 cells at 10 uM after 4 to 6 hrs by Western blot analysis; assay type: cell-based; procedure, shortened: as §1
[13] = molecular target: Transcription factor p65 (Mus musculus) (UniProt Q04207); test: Inhibition of NF-kappaB subunit p65 DNA binding activity in LPS-stimulated mouse RAW264.7 cells at 10 uM after 24 hrs by luciferase reporter gene assay; assay type: cell-based
RAW264.7 [14] = test: Antiinflammatory activity in mouse RAW264.7 cells assessed as inhibition of LPS-induced TNFalpha production at 10 uM after 6 hrs by ELISA (reference value: 2646.1 +/- 499.8 pg/ml); assay type: functional; procedure, shortened: as §2
RAW264.7 [15] = test: Antiinflammatory activity in mouse RAW264.7 cells assessed as inhibition of LPS-induced IL-6 production at 10 uM after 24 hrs by ELISA (reference value: 13412 +/- 1167.6 pg/ml); assay type: functional; procedure, shortened: as §2
RAW264.7 [16] = test: Antiinflammatory activity in mouse RAW264.7 cells assessed as inhibition of LPS-induced nitric oxide production after 24 hrs by Griess method; assay type: functional, cell-based; conditions: RAW264.7, 24 h
Procedure, shortened: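 Cells were treated with compound (0.5–100 µM; 0.1% DMSO final) and LPS 500 ng/mL together for 24 h. Nitrite in the medium was read with Griess reagent (10 min, room temperature, dark) at OD540. IC50 comes from three separate experiments, each in triplicate.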

Mus musculus [17] = test: Antiinflammatory activity in BALB/c mouse assessed as decrease in LPS-induced serum TNFalpha level at 15 mg/kg, ip QD administered 3 days prior to LPS challenge measured after 3 hrs by ELISA; assay type: functional, organism-based; design: dose 15 mg/kg
Procedure, shortened: (§3)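 Balb/c mice were dosed i.p. at 15 mg/kg daily for 3 days (olive oil vehicle) before LPS 20 mg/kg i.p. Blood was drawn 3 h after LPS, and serum TNF-α and IL-6 were measured by ELISA. n = 6.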

Mus musculus [18] = test: Antiinflammatory activity in BALB/c mouse assessed as increase in survival rate at 15 mg/kg, ip QD administered 3 days prior to LPS challenge measured after 3 hrs (reference value: 10%); assay type: functional; conditions: route intraperitoneal
Mus musculus [19] = test: Antiinflammatory activity in BALB/c mouse assessed as decrease in LPS-induced serum IL-6 level at 15 mg/kg, ip QD administered 3 days prior to LPS challenge measured after 3 hrs by ELISA; assay type: functional, organism-based; design: dose 15 mg/kg; procedure, shortened: as §3
RAW264.7 [20] = test: Antiinflammatory activity in mouse RAW264.7 cells assessed as inhibition of LPS-induced TNFalpha production at 10 uM after 24 hrs by ELISA (reference value: 10124 +/- 1137.2 pg/ml); assay type: functional; procedure, shortened: as §2
Mus musculus [21] = test: Antiinflammatory activity in BALB/c mouse assessed as decrease in LPS-induced mortality at 15 mg/kg, ip QD administered 3 days prior to LPS challenge; assay type: functional, organism-based; design: dose 15 mg/kg
Procedure, shortened: (§4)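 Balb/c mice (~20 g), 10 per group, given compound in olive oil at 15 mg/kg i.p. once daily for 3 days, then LPS 20 mg/kg i.p. Cumulative survival was followed after LPS and analysed by Kaplan–Meier against LPS-only mice.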

[22] = molecular target: T1, NF-kappa-B inhibitor alpha (Mus musculus); test: Inhibition of LPS-induced IkappaBalpha phosphorylation in mouse RAW264.7 cells at 10 uM at 4 hrs by Western blot analysis; assay type: cell-based; procedure, shortened: as §1
[23] = molecular target: T1, NF-kappa-B inhibitor alpha (Mus musculus); test: Inhibition of LPS-induced IkappaBalpha phosphorylation in mouse RAW264.7 cells at 10 uM after 4 to 6 hrs by Western blot analysis; assay type: cell-based; procedure, shortened: as §1
Mus musculus [24] = test: Antiinflammatory activity in BALB/c mouse assessed as increase in survival rate at 15 mg/kg, ip QD administered 3 days prior to LPS challenge measured after 19 hrs; assay type: functional; conditions: route intraperitoneal; procedure, shortened: as §4
RAW264.7 [25] = test: Inhibition of MAPK-mediated NFkappa B subunit p65 phosphorylation in LPS-stimulated mouse RAW264.7 cells at 10 uM after 4 to 6 hrs by Western blot analysis; assay type: cell-based; procedure, shortened: as §1
[26] = molecular target: T2, Mitogen-activated protein kinase 1 and 3 (ERK2 and ERK1) (Mus musculus); test: Inhibition of LPS-induced Erk1/2 phosphorylation in mouse RAW264.7 cells at 10 uM after 4 to 6 hrs by Western blot analysis; assay type: cell-based; procedure, shortened: as §1
[27] = molecular target: Transcription factor p65 (Mus musculus) (UniProt Q04207); test: Inhibition of NF-kappaB subunit p65 DNA binding activity in LPS-stimulated mouse RAW264.7 cells at 5 to 20 uM by luciferase reporter gene assay; assay type: cell-based
[28] = molecular target: Transcription factor p65 (Mus musculus) (UniProt Q04207); test: Inhibition of NF-kappaB subunit p65 DNA binding activity in LPS-stimulated mouse RAW264.7 cells at 5 to 20 uM by electrophoretic mobility shift assay; assay type: cell-based
[29] = molecular target: T1, NF-kappa-B inhibitor alpha (Mus musculus); test: Inhibition of IKappaBalpha degradation in LPS-stimulated mouse RAW264.7 cells at 10 uM by Western blot analysis; assay type: cell-based; procedure, shortened: as §1
RAW264.7 [30] = test: Antiinflammatory activity in mouse RAW264.7 cells assessed as inhibition of LPS-induced TNFalpha production at 10 uM after 6 to 24 hrs by ELISA; assay type: functional, cell-based; procedure, shortened: as §2
RAW264.7 [31] = test: Antiinflammatory activity in mouse RAW264.7 cells assessed as inhibition of LPS-induced IL-6 production at 10 uM after 6 to 24 hrs by ELISA; assay type: functional, cell-based; procedure, shortened: as §2

Sequence of Transcription factor p65 (Mus musculus) (Q04207 whole entry): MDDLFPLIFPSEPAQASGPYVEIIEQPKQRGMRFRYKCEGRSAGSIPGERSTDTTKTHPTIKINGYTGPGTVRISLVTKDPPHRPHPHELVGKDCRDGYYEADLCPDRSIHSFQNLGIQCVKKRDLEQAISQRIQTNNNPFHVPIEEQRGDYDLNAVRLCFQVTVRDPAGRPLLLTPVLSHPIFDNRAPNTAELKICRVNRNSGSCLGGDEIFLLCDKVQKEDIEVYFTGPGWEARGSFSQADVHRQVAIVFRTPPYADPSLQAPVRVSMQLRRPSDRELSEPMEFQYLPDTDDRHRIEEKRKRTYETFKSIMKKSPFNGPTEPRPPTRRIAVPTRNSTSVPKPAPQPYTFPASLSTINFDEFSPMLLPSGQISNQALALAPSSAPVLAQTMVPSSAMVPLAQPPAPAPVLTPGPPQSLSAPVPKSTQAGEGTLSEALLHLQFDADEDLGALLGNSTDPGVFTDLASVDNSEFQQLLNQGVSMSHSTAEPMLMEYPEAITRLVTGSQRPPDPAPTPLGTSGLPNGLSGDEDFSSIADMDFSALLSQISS
T2 sequence (P63085 whole entry, looked up): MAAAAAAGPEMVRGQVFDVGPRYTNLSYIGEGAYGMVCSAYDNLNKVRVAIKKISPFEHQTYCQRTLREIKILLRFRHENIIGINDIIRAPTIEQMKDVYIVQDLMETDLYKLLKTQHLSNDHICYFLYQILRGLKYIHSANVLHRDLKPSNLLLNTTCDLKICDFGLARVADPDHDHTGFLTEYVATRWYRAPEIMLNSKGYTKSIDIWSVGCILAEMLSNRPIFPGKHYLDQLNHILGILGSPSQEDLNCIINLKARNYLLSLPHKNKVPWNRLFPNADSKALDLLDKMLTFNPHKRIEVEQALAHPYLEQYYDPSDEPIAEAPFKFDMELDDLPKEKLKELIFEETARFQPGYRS
T2 sequence (Q63844 whole entry, looked up): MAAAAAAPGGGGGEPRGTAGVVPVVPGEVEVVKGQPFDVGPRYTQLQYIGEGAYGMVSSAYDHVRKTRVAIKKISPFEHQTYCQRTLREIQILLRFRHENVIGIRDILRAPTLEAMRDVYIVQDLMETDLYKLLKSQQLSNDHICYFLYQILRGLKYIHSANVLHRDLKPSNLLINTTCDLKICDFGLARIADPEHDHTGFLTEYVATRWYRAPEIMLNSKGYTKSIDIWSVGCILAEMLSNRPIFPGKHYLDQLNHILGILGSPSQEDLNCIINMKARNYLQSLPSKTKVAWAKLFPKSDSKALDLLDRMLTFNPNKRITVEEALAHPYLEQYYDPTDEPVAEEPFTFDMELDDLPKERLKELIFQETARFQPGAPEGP

Row | Compound | inhibition [4] | Activity (RAW264.7 [7]) [pg/mL] | IC50 (RAW264.7 [8]) [µM] | Activity (RAW264.7 [9]) [pg/mL] | Activity (RAW264.7 [10]) [pg/mL] | inhibition (RAW264.7 [12]) | Activity (RAW264.7 [14]) [pg/mL] | Activity (RAW264.7 [15]) [pg/mL] | IC50 (RAW264.7 [16]) [µM] | Activity (Mus musculus [17]) | survival at 15 mg/kg (Mus musculus [18]) [%] | Activity (Mus musculus [19]) | Activity (RAW264.7 [20]) [pg/mL] | further results
1 | COC1=C[C@@H]2[C@@H]3Cc4ccc(OC)c(OCCCOc5c(OC)ccc6c5[C@@]57CCN(C)[C@@H](C6)[C@H]5C=C(OC)C(=O)C7)c4[C@]2(CCN3C)CC1=O | inactive | 949.7 | 41.1 | 1667.8 | 3501.9 | inactive | 1817.6 | 13096.9 | 15.2 | Active | 70 | Active | 8303.2 | inhibition [1]: Active; inhibition [2]: Active; inhibition [3]: inactive; inhibition [5]: Active; inhibition (RAW264.7 [6]): Active; Activity [11]: Active; inhibition [13]: inactive; Activity (Mus musculus [21]): Active
2 | CCCCCCCCC(=O)Oc1c(OC)ccc2c1[C@@]13CCN(C)[C@@H](C2)[C@H]1C=C(OC)C(=O)C3 | Active | 148.5 | 58.2 | 223.7 | 4503.8 | Active | 2338.5 | 486.3 | 24.1 | Active | 30 | Active | 9728.9 | inhibition [22]: inactive; inhibition [23]: Active; survival at 15 mg/kg (Mus musculus [24]): 30%; inhibition (RAW264.7 [25]): Active; inhibition [26]: Active; inhibition [27]: Active; inhibition [28]: Active; inhibition [29]: Active
3 | COC1=C[C@@H]2[C@@H]3Cc4ccc(OC)c(O)c4[C@]2(CCN3C)CC1=O [SINOMENINE] |  |  | > 200 |  |  |  |  |  | > 200 |  |  |  |  | inhibition (RAW264.7 [30]): inactive; inhibition (RAW264.7 [31]): inactive
